The results in this text go back to ChEMBL document CHEMBL1147636, “Fluorescence-labeled sphingosines as substrates of sphingosine kinases 1 and 2” (Bioorg Med Chem Lett, 2004).

The target of test [1] is Sphingosine kinase 1 (Homo sapiens) (UniProt Q9NYA1). The experiment in a line: Rate of phosphorylation of labeled sphingosine derivative by human SPHK-1 expressed in HEK293 cells relative to rate of D-sphingosine. Type of test: functional, cell-based. In short, it runs like this: (§1)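 Enzyme source was the cytoplasmic fraction of HEK-293 cells overexpressing human SPHK-1 or -2. Incubation was at 30 °C for time points up to 2 h. Lipids were extracted, separated by TLC and quantified by phosphorimaging, and rates were expressed relative to sphingosine.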
Sequence of Sphingosine kinase 1 (Homo sapiens) (Q9NYA1 whole entry): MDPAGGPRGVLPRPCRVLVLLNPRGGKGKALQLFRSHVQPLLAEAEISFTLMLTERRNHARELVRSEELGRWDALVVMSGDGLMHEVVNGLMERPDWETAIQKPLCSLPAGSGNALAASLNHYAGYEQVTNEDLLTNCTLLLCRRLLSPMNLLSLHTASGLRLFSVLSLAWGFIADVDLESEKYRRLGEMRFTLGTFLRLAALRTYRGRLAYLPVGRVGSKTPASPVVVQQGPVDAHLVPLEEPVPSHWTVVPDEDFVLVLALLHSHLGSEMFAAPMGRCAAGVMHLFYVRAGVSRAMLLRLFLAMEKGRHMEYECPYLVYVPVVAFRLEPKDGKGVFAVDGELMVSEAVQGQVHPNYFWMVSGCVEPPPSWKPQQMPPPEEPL

In test [2] the target is T1, Sphingosine kinase 2 (Homo sapiens) (UniProt Q9NRA0).
T1 sequence (whole entry): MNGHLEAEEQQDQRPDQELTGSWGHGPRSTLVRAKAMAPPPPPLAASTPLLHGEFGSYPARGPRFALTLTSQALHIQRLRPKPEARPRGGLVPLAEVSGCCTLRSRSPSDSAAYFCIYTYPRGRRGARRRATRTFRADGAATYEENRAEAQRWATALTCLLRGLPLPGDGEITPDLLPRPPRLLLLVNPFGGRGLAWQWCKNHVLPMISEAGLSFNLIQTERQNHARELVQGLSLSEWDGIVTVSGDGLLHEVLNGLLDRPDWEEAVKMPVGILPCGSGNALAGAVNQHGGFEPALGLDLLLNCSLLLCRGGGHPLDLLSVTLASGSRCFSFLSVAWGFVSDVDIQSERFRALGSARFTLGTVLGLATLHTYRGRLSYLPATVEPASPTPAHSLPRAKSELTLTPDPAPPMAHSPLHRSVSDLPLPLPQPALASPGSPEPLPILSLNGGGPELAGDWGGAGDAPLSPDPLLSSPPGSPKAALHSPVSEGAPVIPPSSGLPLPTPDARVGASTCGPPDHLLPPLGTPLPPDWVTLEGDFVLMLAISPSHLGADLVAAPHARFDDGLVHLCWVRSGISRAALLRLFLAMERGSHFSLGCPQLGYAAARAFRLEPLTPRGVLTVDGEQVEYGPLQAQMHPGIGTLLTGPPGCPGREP
The experiment in a line: Rate of phosphorylation of labeled sphingosine derivative by human SPHK-2 expressed in HEK293 cells relative to rate of D-sphingosine. Type of test: functional, cell-based. The gist of the method: as §1

With `N[C@@H](CO)[C@H](O)/C=C/CCCOC(=O)CCCCCc1ccc2ccc3cccc4ccc1c2c34`, the Rate in test [1] amounted to 0.078; in test [2], 0.83.

For the compound `N[C@@H](CO)[C@H](O)/C=C/CCCOC(=O)CCCCCCCCCc1ccc2ccc3cccc4ccc1c2c34`, the values for the Rate in test [1] and in test [2] were 0.024 and 0.065, respectively.

Turning to `NC(CO)[C@H](O)/C=C/CCCCCCCCCCNc1ccc([N+](=O)[O-])c2nonc12` (single isomer, unassigned), the Rate came to 0.5 in test [1] and 0.48 in test [2].

For the compound `CN(C)c1ccc(S(=O)(=O)NCCCCCCCCCC/C=C/C(O)C(N)CO)c2ccccc12` (single isomer, unassigned), the Rate in test [1] worked out at 0.063; in test [2], 0.026.

`N[C@@H](CO)[C@H](O)/C=C/CCCCCCCCCCOC(=O)c1ccc2ccc3cccc4ccc1c2c34`: the Rate in test [1] was determined as 0.83; in test [2], 1.25.

With `N[C@@H](CO)[C@H](O)/C=C/CCCOC(=O)CCCc1ccc2ccc3cccc4ccc1c2c34`, the Rate in test [1] came to 0.048; in test [2], 0.14.

Turning to `NC(CO)[C@H](O)/C=C/CCCCCCCCCCNS(=O)(=O)c1ccc2ccc3cccc4ccc1c2c34` (some centres undefined), the Rate in test [1] amounted to 0.051; in test [2], 0.83.
